# Published values gathered from unrelated publications.
# Protocols differ between the studies behind these lines.
SMILES,assay,test system,setting,endpoint,value
O=[N+]([O-])c1ccc(-c2ccc(O)cc2)c2cccnc12,,"male CD-1 mouse, plasma","intravenous, 1 mg/kg",MRT(0-inf),0.11 h
CCC(CC)COC(=O)[C@H](C)N[P@](=O)(OC[C@@H]1C[C@@H](O)[C@H](n2cnc3c(N)ncnc32)O1)Oc1ccccc1,metabolic stability,"human, liver microsomes",1 µM,half-life,0.0137 h
CCN1CCN(Cc2ccc(NC(=O)c3ccc(C)c(NC(=O)c4cncc(-c5cccs5)c4)c3)cc2C(F)(F)F)CC1,,"mouse, plasma","intraperitoneal, 15 mg/kg, single dose",MRT,3.09 h
NC(=O)N1c2ccccc2C=Cc2ccccc21,metabolic stability,"human, liver microsomes",1 µM,half-life,> 3 h
CSc1nccc(C(=O)N[C@@H](CCC(=O)O)C(=O)N[C@@H](Cc2ccc3ccccc3c2)C(=O)N[C@@H](CC(C)C)C(=O)NC2CC2c2ccccc2)n1 (stereo partly shown),metabolic stability,"human, plasma",,half-life,36.9 h
CC(=O)O[C@@]12CO[C@@H]1C[C@H](O)[C@@]1(C)C(=O)[C@H](O)C3=C(C)[C@@H](OC(=O)[C@H](O)[C@@H](NC(=O)OC(C)(C)C)c4ccccc4)C[C@@](O)([C@@H](OC(=O)c4ccccc4)[C@H]21)C3(C)C,,"male Kunming mouse, liver","oral, 20 mg/kg",MRT,5.7 h
CCOc1ccc(N(C)S(=O)(=O)c2cc(Cl)sc2C(=O)Nc2cc(Cl)cc(C(=O)O)c2)cc1OC,,"male C57BL/6 mouse, plasma","intraperitoneal, 10 mg/kg",MRT(0-inf),0.781 h
COc1cc(C(=O)OCCCN2CCCN(CCCOC(=O)c3cc(OC)c(OC)c(OC)c3)CC2)cc(OC)c1OC,,"male CD-1 mouse, brain",subcutaneous,MRT(0-inf),1.72 h
CCOC(=O)c1cc(Cl)cc(NC(=O)c2sc(Cl)cc2S(=O)(=O)N(C)c2ccc(OCC)c(OC)c2)c1,,"male C57BL/6 mouse, brain","intraperitoneal, 10 mg/kg",MRT(0-inf),3.28 h
C=CS(=O)(=O)c1ccc(Nc2nc(OCC3CCCCC3)c3nc[nH]c3n2)cc1,,"male BALB/c mouse, plasma","intravenous, 20 mg/kg, single dose",MRT(0-t),0.71 h
